High-throughput results: PubChem, Broad Institute
Sampled rows, rich in hits. Any-hit rate of the full collection: about 0.99%.
STK33 kinase inh: inhibitors of human STK33 kinase; AID 2661; inhibition, % at 10 µM; purified STK33, MBP phosphorylation, ADP-Glo luminescence; 320,000 tested, 0.073% active; Q9BYT3;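 active means inhibition at or above 25%, using the most active replicate where run in duplicate; inactive means inhibition below 25%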
Dyrk1A ADPGlo: Dyrk1A (rat) kinase inhibition. Q63470. ADP-Glo luminescence, NFATc1 peptide. inhibition, % at 12.5 µM. 310,000 tested, 0.43% active. AID 504441; in the data active means inhibition above about 50%;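 further: plate controls were vehicle with enzyme for no effect and no enzyme for full effect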
Rce1 inhib: inhibitors of yeast Ras-converting enzyme; yeast membranes, quenched prenylated peptide cleavage fluorescence; 290,000 tested, 0.27% active; Q03530; AID 2563; calls only;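 active means fall in fluorescence gain of 50% or more versus controls, with final raw signal at or below 3038400; inconclusive means same 50% fall but final raw signal above 3038400; inactive means fall in fluorescence gain under 50%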;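 further: plate controls were neutral control wells for no effect and wells lacking membranes for full effect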
GSK3B inh: inhibitors of human GSK3beta kinase; GST-GSK3beta kinase, ADP-Glo luminescence, 60 min; hits give low values; activity score (negative = inhibition), % at 10 µM; 300,000 tested, 0.038% active;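 active means more than half of replicate wells score below -50%, meaning over 50% inhibition versus plate controls; inconclusive means some replicates but at most half score below -50%; inactive means no replicate scores below -50%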;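 further: 0% = median DMSO wells and -100% = median GW8510 positive control wells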
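Test system – GST-tagged human GSK3beta kinase, cell-free · Incubation – 60 min enzyme reaction, room temperature · Signal – ADP-Glo luminescence · Also added – peptide substrate and ATP at 25 µM · Controls – DMSO neutral wells and GW8510 at 20 µM as positive · Buffer or medium – Tris/MgCl2 kinase buffer · Measure – Luminescence-derived activity versus plate DMSO and GW8510 wells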
AI-2 QS modul: modulates the Vibrio harveyi AI-2 quorum sensing system | 300,000 tested, 0.4% active | activity change, % at 7.5 µM | Vibrio harveyi JMH597 AI-2 luminescence/OD600 ratio, 9 h; hits give low values; strain lacks LuxN and CqsS sensors; 0 = neutral-control median | AID 2094; in the data active means activity change below about -75%, passing the limit was not always enough; inconclusive means no clear call, values can overlap the other calls;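 further: luminescence divided by OD600 gain over 9 h not by final OD600 alone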
GSK3 alpha inh: inhibitors of human GSK-3 alpha kinase; P49840; ADP-Glo luminescence, 60 min; inhibition, % at 10 µM; 320,000 tested, 0.1% active; AID 2650;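 active means more than half of replicates show inhibition above 20%; inconclusive means some but at most half of replicates above 20% inhibition; inactive means no replicate shows inhibition above 20%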;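 further: GST-tagged GSK-3 alpha with peptide substrate and 25 µM ATP; 0% = DMSO neutral wells and 100% = GW8510 positive control wells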
Target sequence (P49840 whole entry, looked up): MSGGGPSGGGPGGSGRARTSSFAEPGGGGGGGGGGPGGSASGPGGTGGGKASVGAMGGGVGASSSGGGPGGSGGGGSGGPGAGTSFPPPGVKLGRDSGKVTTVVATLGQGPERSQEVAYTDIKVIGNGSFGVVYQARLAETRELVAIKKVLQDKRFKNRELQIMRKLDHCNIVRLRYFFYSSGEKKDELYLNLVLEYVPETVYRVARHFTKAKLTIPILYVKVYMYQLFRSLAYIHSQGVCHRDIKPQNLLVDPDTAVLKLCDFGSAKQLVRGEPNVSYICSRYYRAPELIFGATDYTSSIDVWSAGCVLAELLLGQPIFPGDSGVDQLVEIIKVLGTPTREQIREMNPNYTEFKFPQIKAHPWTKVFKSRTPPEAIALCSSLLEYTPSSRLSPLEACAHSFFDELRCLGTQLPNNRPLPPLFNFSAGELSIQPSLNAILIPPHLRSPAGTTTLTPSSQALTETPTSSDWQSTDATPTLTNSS
The depositor's hits bear a star; i = inactive; u = inconclusive; x = no result given; + = active, no number.

SMILES | STK33 kinase inh | Dyrk1A ADPGlo | Rce1 inhib | GSK3B inh | AI-2 QS modul | GSK3 alpha inh
O=c1[nH]cccc1-c1nc2ccccc2[nH]1 | 10 | 10 | i | -2 | 21 | 72*
O=C(CNC(=O)c1ccccc1)OCCCOC(=O)CNC(=O)c1ccccc1 | -2 | -5 | i | 11 | 6 | 0
COc1ccccc1NC(=O)/C(=C\c1cccnc1)NC(=O)c1ccc(C)cc1 | -1 | 6 | + | 2 | 16 | -2
CCc1cccc(NC(=O)CCNS(=O)(=O)c2ccc3c(c2)oc(=O)n3C)c1 | -2 | -8 | i | -3 | 6 | 0
O=C(O)Cn1cc(/C=c2/sc3nc4ccccc4n3c2=O)c2ccccc21 | 32* | 47 | i | -2 | 9 | -2
COc1cccc(C(=O)Oc2ccc(/C=N/Nc3ccc(C(=O)O)cc3)cc2OC)c1 | 0 | -7 | i | 2 | 41 | 2
CC(C)(C)OC(=O)N1CCC(NC(=O)c2[nH]cnc2C(=O)Nc2ccon2)CC1 | -1 | -7 | x | x | x | 72*
Cc1[nH]nc2c1C(c1cccs1)C1=C(CCCC1=O)N2 (stereo not drawn) | 8 | 5 | i | -50* | 7 | 70*
CN1CCN(S(=O)(=O)c2cccc(C(=O)Nc3cc(Cl)ccc3N3CCOCC3)c2)CC1 | x | -3 | i | 1 | 9 | 7
O=C(C[n+]1ccccc1)N/N=C/c1cc(Br)cc(Br)c1O | 0 | 5 | i | -2 | -149* | -2
Oc1ccc(/C=N/n2cc(-c3ccccc3)[nH]c2=S)cc1 | 7 | 3 | + | -3 | 30 | 4
O=C(COC(=O)c1cc(S(=O)(=O)N2CCOCC2)ccc1F)Nc1ccc(Cl)cn1 | 1 | x | x | x | x | 51*
COc1ccc(Cl)cc1C(Nc1cccnc1)c1ccc2cccnc2c1O (stereo not drawn) | 0 | 0 | i | 1 | -82* | -3
Cc1cc(C(=O)OCC(=O)Nc2ccc(F)cc2)c(C)o1 | 0 | -1 | i | -5 | -82* | 2
O=[N+]([O-])c1ccc2nc(NN=Cc3ccc(O)cc3)sc2c1 | x | -6 | x | x | x | x
CN(C)/C=N/c1c(C#N)cnn1-c1ncnc2sc(-c3ccccc3)cc12 | 0 | 9 | + | -1 | 15 | 0
CCN(CC(=O)Nc1ccc(NC(C)=O)cc1)C(=O)c1ccccc1CCc1ccccc1 | x | 13 | i | 0 | 12 | x
CCn1cc(C(=O)NCCCN(C)C)c(=O)c2cc(F)c(N3CCN(C)CC3)cc21 | -3 | -1 | i | -1 | 19 | -4
O=C(/C=C/c1ccc(O)cc1)c1ccc(O)cc1O | 6 | 21 | i | 2 | 11 | -1
COc1ccccc1/C=C/C(=O)NCCC1=CCCCC1 | -1 | -6 | i | 0 | 17 | 0
Cc1cccc(-c2oc3ccccc3c2C#CCCCCO)c1 | -2 | 5 | + | 2 | 6 | -4
CN1CCCC1CCNc1ccc2oc3ccccc3c(=O)c2c1 (stereo not drawn) | 39* | x | i | -1 | 26 | 3
Cc1ccc(N2CC(C(=O)Nc3c4c(nn3C(C)(C)C)CS(=O)(=O)C4)CC2=O)cc1 (stereo not drawn) | -1 | 2 | i | -25 | 2 | -2
O=C(/C=C/c1ccc(Br)cc1)NC(=S)NNC(=O)c1ccco1 | -1 | -6 | i | 12 | -100* | 7
Cc1cc(C(=O)O)ccc1N=Cc1c(O)ccc2ccccc12 | 26* | x | i | 1 | 2 | 0
SMILES | STK33 kinase inh | Dyrk1A ADPGlo | Rce1 inhib | GSK3B inh | AI-2 QS modul | GSK3 alpha inh
C=CCNC(=S)NC(=O)c1csc([N+](=O)[O-])c1 | 0 | -8 | i | -1 | -104* | 4
O=C(CSCc1cccc(Br)c1)N/N=C/c1ccc2c(c1)OCO2 | -2 | 32 | i | -4 | 26 | 0
Cc1[nH]cnc1C(=O)N/N=C/c1c(Cl)cccc1Cl | 27* | 28 | i | -29 | 14 | 33
COc1ccc(NC(=O)c2cc([N+](=O)[O-])ccc2O)cc1 | 37* | 32 | i | 1 | 26 | 0
NCCCn1c(C(=O)c2cc(Cl)c(N)c(Cl)c2)c2ccc(C(F)(F)F)cc2[n+]1[O-] | 0 | 7 | + | -3 | 5 | 4
O=S(=O)(c1ccccc1)c1nc(-c2ccco2)oc1N1CCCCC1 | 0 | 0 | + | -1 | 4 | -2
Cc1cc2cc(C#N)c(NCCNC(=S)NCCCN3CCOCC3)nc2cc1C | -1 | 1 | + | -3 | 7 | 7
CC1(C)O[C@@H](CC(=O)O)[C@]23CO[C@H](C(=O)[C@]4(C)C2CC[C@@]2(C)[C@H](c5ccoc5)OC(=O)C5O[C@]524)[C@@H]13 (stereo partly drawn) | -1 | -3 | x | x | x | -5
Cc1cc(N)c2ccccc2n1 | 0 | -2 | i | 0 | 10 | -1
O=C(Nc1ccc(Cl)cc1Cl)c1ccc(-c2ccccc2)cc1 | -2 | 6 | i | -1 | 31 | 0
CN(CC(=O)Nc1ccccc1Cl)C(=O)CN1C(=O)NC(c2ccccc2)(c2ccccc2)C1=O | 0 | 1 | x | x | x | 3
O=C(Nc1c(-c2ccccc2)nc2ccccn12)c1ccco1 | 0 | 5 | i | -3 | 7 | 0
CCOC(=O)c1cn2ccc(C)cc2n1 | -1 | -3 | i | 2 | 17 | 1
CCOC(=O)Cc1csc(NC(=O)c2ccc3ncsc3c2)n1 | -2 | 6 | i | -1 | 12 | -2
N#Cc1ccc(-c2nc3ccc(Br)cc3c(=O)n2O)cc1 | 1 | 2 | i | 1 | -111* | 0
Nc1nc(-c2ccccc2)[nH]c(=O)c1N | 3 | 75* | i | -1 | 10 | 2
CCCc1cc2c(cc1N(C)S(=O)(=O)c1ccccc1)OCO2 | x | -4 | x | x | x | x
COc1ccc(-c2nnc(NC(=O)c3ccc([N+](=O)[O-])o3)o2)c(OC)c1 | 0 | 32 | i | 2 | -88* | -1
CCOc1ccc(CCNC(=O)c2ccc(OCc3c(C)noc3C)cc2)cc1OCC | -1 | 9 | x | x | x | -3
COc1ccc(N2CSC3=C(C#N)C(c4cccs4)CC(=O)N3C2)cc1 (stereo not drawn) | 1 | 3 | i | -50 | 13 | 91*
N#Cc1ccc(NC(=O)Nc2ccc(Cl)cc2)cc1 | 0 | 8 | i | 3 | -147* | 1
O=C(Cc1cccs1)NNC(=S)NC(=O)c1ccco1 | -1 | -1 | i | -5 | -84* | -2
COc1ccc(-c2cc3c(=O)n(CC(=O)Nc4cccc(Cl)c4)nc(C)n3n2)cc1 | 0 | -1 | i | 1 | 27 | 1
